Source: PubChem BioAssay (several laboratories)
The list is not random: actives were taken first. Their share in the collection is about 2.2%.
SDO1 yeast rescue: compounds rescuing growth of sdo1-depleted yeast, bone marrow failure model | S. cerevisiae sdo1-depleted JHY4D growth rescue, OD600 30 h; stronger effect = higher value; pdr5 snq2 efflux-pump mutant strain | z-score at 10 µM | 140,000 compounds, 0.21% hits | AID 817;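 active = z-score above 3 at both the 24 hr and the 30 hr optical density reads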;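 note: z-score against mean and SD of all compound wells on the same plate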
HCT116 PTEN-null: growth suppressors of cells with PTEN tumor suppressor deletion. HCT116 PTEN-null viability, CellTiter-Glo, 60 h; stronger effect = lower value. viability, % at 10 µM. 140,000 compounds, 1.2% hits;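 active = viability at or below a set limit, 4 SD under the median of all tested compounds, cut at about 3.7% in these data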;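 note: PTEN knockout HCT116 line with beta catenin targeted HCT116 as companion control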
HCT116 bCat-KO: beta-catenin-lacking colon tumor cell growth suppression; 140,000 compounds, 1.5% hits; HCT116 beta-catenin knockout viability, CellTiter-Glo, 60 h; stronger effect = lower value; viability, % at 10 µM; AID 818;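 active = viability at or under a set limit, the compound median less 4 SD, cut at about 6% in these data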;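 note: 0% = Hyamine 1622 control at 20 µM and 100% = untreated cell control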
Dynein transport: blocks dynein driven cargo transport along microtubules; 3617.4 mouse cells, GR-EGFP nuclear translocation imaging; test concentration mostly 20 µM; stimulated with dexamethasone, 1 µM; stronger effect = lower value; z-score, hits read low; 220,000 compounds, 0.47% hits; AID 1381;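 active = plate z-score of nuclear minus cytoplasmic receptor signal below a set negative limit, without overly bright fluorescence or cell loss, cut at about -3.5 in these data, passing the limit was not always enough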;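 note: z-score of nuclear minus cytoplasmic ring GR-EGFP intensity difference per well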
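Buffer or medium: Induction medium lacking tetracycline, stripped serum | Also added: Dexamethasone agonist, 1.0 µM final, for 30 min | Timing: 48 h induction, 1 h compound, 30 min dex at 37 °C | Detection: Formaldehyde fixation, Hoechst nuclear stain, 10x automated fluorescence imaging | Measure: Nuclear versus cytoplasmic GR-EGFP signal, averaged per well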
Autophagy mod: alters autophagy in cells | MEF GFP-LC3 puncta imaging; test concentration mostly 10 µM | calls only at 10 µM (by protocol) | 190,000 compounds, 0.98% hits | AID 463193;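 active = percentage of spot-positive cells more than 3 SD above its plate mean, without a fluorescence outlier flag or 80% toxicity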;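 note: spot-positive cell cutoff set from DMSO-treated cells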
* marks the source's active call; other numbers are inactive results; i = inactive; · = no result given; + = active, no number.

SMILES	SDO1 yeast rescue	HCT116 PTEN-null	HCT116 bCat-KO	Dynein transport	Autophagy mod
O=C(NC1CCCC1)c1cccc(Oc2ccccc2)c1	·	·	·	0.055	i
O=C1c2cccc3cccc(c23)C(=O)N1CCN1CCN(CC(O)COCc2ccc(Cl)cc2)CC1 (centres undefined)	-0.16	2.7*	3.1*	-0.85	i
O=C1CSC(c2ccccn2)N1c1ccc(Br)cc1 (centres undefined)	·	·	·	-0.68	i
CCOC(=O)/C=c1\s/c(=C\c2ccc3cc(OC)ccc3c2)c(=O)n1CC(=O)NCC1CCCO1 (centres undefined)	0.15	85	70	1.9	+
O=C(CN1CCc2ccccc21)NC(=O)NCc1ccccc1	·	·	·	-0.92	i
CC(/C=N/NC(=O)c1cc(-c2ccncc2)nc2ccccc12)=C\c1ccco1	-0.8	16	16	-0.16	+
CC(C)OC(=O)NCCOC(=O)Nc1ccc(Cl)cc1	·	·	·	-0.82	i
CC1=NOC(=O)/C1=C\c1ccc(-c2cccc(Cl)c2)o1	-1.6	3.7*	1.1*	-0.42	i
CN(C)c1ccc(/C=C(/C#N)C(=O)NCc2ccccc2)o1	0.12	99	94	1.6	+
CCCCn1c(CN2CCN(c3cccc(Cl)c3)CC2)nc2c1c(=O)[nH]c(=O)n2C	-1.2	24	18	-0.47	+
Cc1occc1C(=O)Nc1ccc(S(=O)(=O)N2CCN(C)CC2)cc1	0.12	100	87	-0.26	i
CC(C)(C)c1ccccc1OCCCCCNCCO	0.32	65	46	0.036	i
COc1ccccc1NC1=C(N2CCCCC2)C(=O)c2ccccc2C1=O	-1.5	5	3.1*	0.43	i
Cc1ccc(-n2sc3ccccc3c2=O)cc1	-2.2	1.1*	1.4*	-1.5	i
CCc1ccc2oc(-c3cc(N)ccc3O)nc2c1	-2	34	61	0.28	i
COC(=O)c1cccnc1Oc1ccccc1	·	·	·	-0.063	·
CN1/C(=C\C=Nc2ccc3ccccc3c2)C(C)(C)c2ccccc21	-0.46	50	47	1.1	+
CC(C)(C)NC(=O)NC(=O)CN1CCCc2ccccc21	·	·	·	0.14	i
CCN1CCN(c2cc(N3CCc4ccccc4C3)c(F)cc2[N+](=O)[O-])CC1	-0.11	0.5*	1.0*	-1.8	i
O=c1oc2ccc3ccccc3c2cc1-c1nnc(-c2ccccc2)o1	-1.2	37	42	-1.3	i
CCOC(=O)c1[nH]c2c(c1-c1ccccc1)C(=O)CC(c1ccccc1)C2 (centres undefined)	0.2	75	59	-0.056	i
O=C(Nc1ccccc1Cl)NC1(C(=O)N2CCCC2)CCCCC1	-0.56	0.8*	0.7*	-0.37	i
O=[N+]([O-])c1cc(S(=O)(=O)C(F)(F)F)ccc1Sc1nc2ccccc2s1	-0.76	1.5*	1.6*	-3.4	i
COC(=O)c1[nH]c2c(c1C)C(=O)CC(c1ccccc1)C2 (centres undefined)	-0.43	12	12	0.12	+
COC(=O)Cn1c(=NC(=O)c2sc3ccccc3c2Cl)sc2cc(S(N)(=O)=O)ccc21	1.1	92	87	-0.18	i
SMILES	SDO1 yeast rescue	HCT116 PTEN-null	HCT116 bCat-KO	Dynein transport	Autophagy mod
O=[N+]([O-])c1ccc(-c2nc3ccc([N+](=O)[O-])cc3[nH]2)cc1	-1.5	5	15	-1.2	i
O=C(N/N=C/c1ccc([N+](=O)[O-])o1)c1cc(-c2ccc(-c3ccccc3)cc2)nc2ccccc12	·	·	·	1.8	i
CCn1c(=O)cc(NC2=NCC(C)CN2c2cccc(Cl)c2)n(C)c1=O (centres undefined)	-0.53	94	94	-0.44	i
CC(NC(=O)c1csc2ccccc12)C1CCCO1 (centres undefined)	0.48	106	97	0.032	i
CCOC(=O)c1cnc(-n2nc(C)cc2C)nc1NCCc1ccccc1	-2.2	2.9*	2.2*	-0.23	i
CCN1CCN(S(=O)(=O)c2ccc(C)c([N+](=O)[O-])c2)CC1	-0.01	96	93	-0.2	i
O=C(CCC(=O)OCC(=O)c1ccc(Cl)cc1)NC1CCCCC1	-0.12	96	99	-0.44	i
O=C(c1ccc([N+](=O)[O-])cc1)N(Cc1ccc(Br)cc1)N1C(=O)CCCC1=O	-0.5	110	101	-1.1	+
Cc1nn(-c2ccccc2)c(Cl)c1CN(C(=O)CCl)c1cccc2ccccc12	-1	1.4*	1.8*	-0.08	i
O=[N+]([O-])c1cnc(Sc2ccncn2)s1	·	·	·	-5.1*	·
CCn1c(Oc2ccc(F)cc2)nc2c1c(=O)n(C)c(=O)n2C	·	·	·	-0.74	i
CC(C)=C1C2CC2C2C(C(=O)O)C12 (centres undefined)	0.87	90	86	0.093	·
CC(NC(=O)Cn1ncc(Cl)c(Cl)c1=O)C12CC3CC(CC(C3)C1)C2 (centres undefined)	-0.62	1.4*	1.2*	-3.4	i
COc1ccccc1C(=O)NC1CCCCCCC1	-0.94	82	82	-0.11	+
CCC/C(=N/Nc1ccc(Cl)cc1)c1cnnc(-c2ccccc2)n1	·	·	·	-0.44	+
O=C(N/N=C/c1ccc(N2CCCC2)c([N+](=O)[O-])c1)c1cccnc1	·	·	·	1.8	i
OCCC1CN(C/C(Cl)=C/c2ccccc2)CCN1C1CCCC1 (centres undefined)	·	·	·	-0.74	+
CC(C)=CC(=O)NCc1c(Cl)cccc1-n1cccc1	0.22	93	96	0.36	i
Cc1[nH]c2c(C)cccc2c1CCNS(=O)(=O)c1cccc([N+](=O)[O-])c1	0.37	75	86	-1.1	+
CC(C)CN1C(=S)SC(C)(C)C1n1oc(=O)n(-c2ccc(Cl)cc2)c1=O (centres undefined)	-0.38	0.8*	2.3*	0.88	i
COc1cc2nc(SCC(=O)NC3CC3)n(CCC3=CCCCC3)c(=O)c2cc1OC	·	·	·	-0.67	i
Cc1ccccc1OCC(=O)NNC(=O)CSc1nc(N)cc(N)n1	·	·	·	1.1	i
COc1cccc(N(C(=O)c2cnccn2)C(C(=O)NC2CCCCC2)c2ccc(Cl)cc2)c1 (centres undefined)	-1.3	94	92	-0.63	i
Cc1cc(CN(C)Cc2cn(C)nc2-c2ccc(Oc3ccccc3)cc2)on1	·	·	·	-1.4	·
CCn1ncc(Cl)c1C(=O)NC(C)c1ccccc1 (centres undefined)	1.4	96	101	1.9	i
Cc1cnc(N)c2c(=O)oc3ccccc3c12	-0.57	96	92	0.84	i
Cc1ccc(C(=O)N2CCN3C(=O)c4ccccc4C23c2ccc(Cl)cc2)cc1 (centres undefined)	-1.3	8	13	-0.39	+
CN(CCC#N)C(=O)COC(=O)c1ccccc1C(=O)c1ccc(Cl)c([N+](=O)[O-])c1	·	·	·	-2	i
O=C(Cn1c2ccccc2c(=O)c2ccccc21)N/N=C/c1ccc(N2CCCC2)c([N+](=O)[O-])c1	-0.56	7	2.7*	0.7	i
Cc1ccc(NCC(=O)c2ccccc2)cc1Cl	0.43	82	92	-0.042	i
